This sample holds only a part of the variants without activity.
B1: tRNA (parent)
chain: GUUCCGUUGGCGUAAUGGUAACGCGUCUCCCUCCUAAGGAGAAGACUGCGGGUUCGAGUCCCGUACGGAACG

Variants of: B1
Experiment: yeast fitness relative to wild type (ratio to wild type); higher = fitter; tRNA-Arg(CCU), competitive growth, 37 C, YPD
Summary of the method: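 Variants of the tRNA-Arg(CCU) gene, chemically synthesised with a 3% per-site mutation rate at 69 sites, were placed at the native genomic locus in Saccharomyces cerevisiae. The pooled strains were competed in YPD at 37°C for 24 hours in six parallel replicates. Gene amplicons from the start population and from each end population were read by 100-nucleotide paired-end sequencing. Darwinian fitness relative to wild type came from changes in genotype frequencies; genotypes needed ≥ 100 starting reads, and estimates < 0.5 were set to 0.5.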

Question: Which yeast fitness does the source give for C4A A21C C22U G50C here?
Answer: 0.617

Question: Which yeast fitness does the source give for C4A C22G C33G U54G here?
Answer: ≤ 0.5

Question: Which yeast fitness does the source give for C4A A14U A43C A65U here?
Answer: ≤ 0.5

Question: With C4A C22G C30U A40G A45C as the variant, how does the yeast fitness read?
Answer: ≤ 0.5

Question: For C4A C22G, which yeast fitness is on record?
Answer: 0.65

Question: With C4A C22U as the variant, how does the yeast fitness read?
Answer: 0.789

Question: For C4A C5G A15G G23C C30U, which yeast fitness is on record?
Answer: ≤ 0.5

Question: With C4A A14U A20C U28G G63U A69C as the variant, how does the yeast fitness read?
Answer: ≤ 0.5

Question: With C4A A14G G18A G25C as the variant, how does the yeast fitness read?
Answer: ≤ 0.5

Question: Which yeast fitness does the source give for C4A A37C A70U here?
Answer: ≤ 0.5

Question: With C4A C22U A70C as the variant, how does the yeast fitness read?
Answer: 0.663

Question: With C4A A43C G58A as the variant, how does the yeast fitness read?
Answer: 0.588

Question: For C4A A43U U47G, which yeast fitness is on record?
Answer: ≤ 0.5

Question: Which yeast fitness does the source give for C4A A69U here?
Answer: 0.952

Question: For C4A A69C, which yeast fitness is on record?
Answer: 0.863

Question: With C4A A69G as the variant, how does the yeast fitness read?
Answer: 0.904

Question: With C4A C33A C60A G63A U64C as the variant, how does the yeast fitness read?
Answer: ≤ 0.5

Question: Which yeast fitness does the source give for C4A C27A here?
Answer: 0.798

Question: Which yeast fitness does the source give for C4A C27G here?
Answer: 0.674

Question: For C4A C27U, which yeast fitness is on record?
Answer: 0.901

Question: With C4A A42G U64A as the variant, how does the yeast fitness read?
Answer: ≤ 0.5

Question: With C4A A14U A20C U28G C49U as the variant, how does the yeast fitness read?
Answer: ≤ 0.5

Question: Which yeast fitness does the source give for C4A A40G here?
Answer: 0.828

Question: For C4A C31U G51A A70G, which yeast fitness is on record?
Answer: ≤ 0.5

Question: Which yeast fitness does the source give for C4A A21C C22U G50C A70U here?
Answer: 0.73

Question: For C4A A14G C24U U32G A43G C66U, which yeast fitness is on record?
Answer: 0.573

Question: With C4A A14C U19A A69C as the variant, how does the yeast fitness read?
Answer: 0.53

Question: With C4A A14G G23C A65G as the variant, how does the yeast fitness read?
Answer: ≤ 0.5

Question: For U3G U26A U28G A45C U54C G67A A69U, which yeast fitness is on record?
Answer: ≤ 0.5

Question: With C4A C22A C29U A69U as the variant, how does the yeast fitness read?
Answer: ≤ 0.5

Question: For C4A A36U A37C U47C A70U, which yeast fitness is on record?
Answer: 0.55

Question: For C4A A21U C46A, which yeast fitness is on record?
Answer: 0.58

Question: Which yeast fitness does the source give for C4A C29A A70C here?
Answer: ≤ 0.5

Question: With C4A C22U G68A as the variant, how does the yeast fitness read?
Answer: ≤ 0.5

Question: For C4A C5U A20G U28A A37U C61U A69U, which yeast fitness is on record?
Answer: ≤ 0.5

Question: With C4A A15G G17A A21C U28A A40U as the variant, how does the yeast fitness read?
Answer: ≤ 0.5

Question: Which yeast fitness does the source give for C4A C29G U47G U59G here?
Answer: ≤ 0.5

Question: Which yeast fitness does the source give for C4A A15C U35G here?
Answer: ≤ 0.5

Question: For C4A A21C C22U U35C G50C A70U, which yeast fitness is on record?
Answer: 0.563

Question: Which yeast fitness does the source give for C4A C30U here?
Answer: 0.756

Question: With C4A C5A C30A C31U C33A A40U C60G as the variant, how does the yeast fitness read?
Answer: ≤ 0.5

Question: With C4A C5U U19A C55U as the variant, how does the yeast fitness read?
Answer: 0.539

Question: Which yeast fitness does the source give for C4A A14G C49A here?
Answer: ≤ 0.5

Question: With C4A C11U A57C as the variant, how does the yeast fitness read?
Answer: ≤ 0.5

Question: With C4A A57C C61G as the variant, how does the yeast fitness read?
Answer: ≤ 0.5

Question: Which yeast fitness does the source give for U3G U53C A57G C66U A69U here?
Answer: ≤ 0.5

Question: Which yeast fitness does the source give for C4A A15G U32C U35C G67C A69U here?
Answer: ≤ 0.5

Question: For C4A C33U C60G, which yeast fitness is on record?
Answer: 0.601

Question: For C4A C33A C62A, which yeast fitness is on record?
Answer: 0.668

Question: For C4A C30U U54A, which yeast fitness is on record?
Answer: ≤ 0.5

Question: With C4A C33A C34U G39C U54A as the variant, how does the yeast fitness read?
Answer: ≤ 0.5

Question: Which yeast fitness does the source give for C4A C22U G48C here?
Answer: ≤ 0.5

Question: Which yeast fitness does the source give for C4A C31G C62U here?
Answer: 0.71

Question: With C4A A15U G18C G56C G67A as the variant, how does the yeast fitness read?
Answer: ≤ 0.5

Question: For C4A C31U C61U, which yeast fitness is on record?
Answer: ≤ 0.5

Question: Which yeast fitness does the source give for C4A C24G U28G C31U here?
Answer: ≤ 0.5

Question: With C4A A14U C34U as the variant, how does the yeast fitness read?
Answer: 0.763

Question: With C4A C24A U26C C29A A36U C60U as the variant, how does the yeast fitness read?
Answer: ≤ 0.5

Question: With C4A A14G C30G A45G G52A G63A as the variant, how does the yeast fitness read?
Answer: ≤ 0.5

Question: For C4A C5A G23A, which yeast fitness is on record?
Answer: ≤ 0.5

Question: For C4A C11G U19G A42G, which yeast fitness is on record?
Answer: ≤ 0.5

Question: For C4A A37G A45C C66G, which yeast fitness is on record?
Answer: ≤ 0.5

Question: Which yeast fitness does the source give for C4A C34G G38C here?
Answer: ≤ 0.5

Question: With C4A A14C C24U G25A C34A as the variant, how does the yeast fitness read?
Answer: 0.571

Question: Which yeast fitness does the source give for C4A A15G C33G C60A A70C here?
Answer: 0.599

Question: With C4A A15U A42G C61U as the variant, how does the yeast fitness read?
Answer: ≤ 0.5

Question: With C4A C22A G44C as the variant, how does the yeast fitness read?
Answer: ≤ 0.5

Question: With C4A A20C A42C U54C as the variant, how does the yeast fitness read?
Answer: ≤ 0.5

Question: With U3G U47C as the variant, how does the yeast fitness read?
Answer: 0.901

Question: Which yeast fitness does the source give for C4A C11A C29G A40G here?
Answer: 0.574

Question: With C4A C29U G52C as the variant, how does the yeast fitness read?
Answer: ≤ 0.5

Question: For C4A A15C C55U G63C, which yeast fitness is on record?
Answer: ≤ 0.5

Question: With U3G U53C C66U A69U as the variant, how does the yeast fitness read?
Answer: 0.548

Question: With C4A A20C U47A as the variant, how does the yeast fitness read?
Answer: ≤ 0.5

Question: Which yeast fitness does the source give for C4A A36G G51C A65U here?
Answer: ≤ 0.5

Question: For C4A A14C C27A, which yeast fitness is on record?
Answer: ≤ 0.5

Question: Which yeast fitness does the source give for C4A A21C C22U G50C G51A A70U here?
Answer: 0.559

Question: Which yeast fitness does the source give for C4A C24U A65U here?
Answer: ≤ 0.5

Question: Which yeast fitness does the source give for C4A C11A U13C U28G A43G here?
Answer: ≤ 0.5

Question: With C4A A15U C61A as the variant, how does the yeast fitness read?
Answer: 0.78

Question: For C4A A57C C66U, which yeast fitness is on record?
Answer: ≤ 0.5

Question: For C4A A14U C34U U54C, which yeast fitness is on record?
Answer: ≤ 0.5

Question: With C4A C22U U59A as the variant, how does the yeast fitness read?
Answer: ≤ 0.5

Question: For C4A C11U G18A A65C, which yeast fitness is on record?
Answer: 0.505

— the RNAGym collection of RNA variant scans (doi:10.1126/science.aae0568)
